DAGLB inhibitor: blocks human DAGLB lipase activity | inhibition, % at 5.17 µM | HEK293T DAGLB membrane lysate, EnzChek fluorogenic substrate | 340,000 tested, 0.059% active | AID 504411; in the data active means inhibition above about 34%
MT1-MMP act inh: MT1-MMP (human) activation inhibition. 360,000 tested, 0.061% active. GFP/RFP ratio change, % at 20 µM. HT1080 RFP-PRO-GFP cells, GFP/RFP ratio fluorescence, overnight; percent of plate control window, DMSO zero. P50281;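 active means GFP/RFP ratio change of at least 30% with cell ATP level not reduced by more than half and red fluorescence within 50% of control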
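Assay system: HT1080 RFP-PRO-GFP cells. Benchmarks: DMSO vehicle wells and RFP-L50D-GFP reporter cell wells. Times: overnight cell settling, then overnight compound exposure, 37 °C, 5% CO2. Compound: 20 µM single dose, 1% DMSO. Read-out basis: GFP/RFP fluorescence ratio.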
Myeloid diff MLP: compounds promoting myeloid differentiation; ER-HoxA9 myeloid progenitors, lysozyme-GFP differentiation, flow cytometry; calls only at 10 µM; 360,000 tested, 1% active; AID 624256;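 active means normalized GFP-positive differentiation at or above the plate's own cutoff, the solvent-only control mean plus 3 SD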;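 further: cells exposed to compound for four days before flow analysis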
NRP1-CendR mod: NRP-1/CendR interaction modulation. O14786. FAM-RPARPAR peptide binding to NRP-1, fluorescence polarization. inhibition, % at 25 µM. 360,000 tested, 0.85% active. AID 602438;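 active means inhibition or corrected inhibition above about 18%, plus a signal ratio from 0.5 to 1.5, limit read from the data, passing the limit was not always enough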
MIN6 prolif-1: inducers of beta-cell replication in MIN6 cells | MIN6 cells proliferation, ATPlite luminescence, 48 h; cells starved in 0.2% serum; 100% = growth in 10% serum | proliferation, % at 10 µM | 330,000 tested, 0.29% active;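 active means compounds whose signal lies at least 3.5 SD above the mean of all wells on their plate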
SENP1 inh: inhibitors of human SENP1 SUMO protease catalytic domain | inhibition, % at 10 µM | 360,000 tested, 0.21% active | Q9P0U3 | recombinant SENP1 catalytic domain, CyPet-SUMO1-YPet FRET cleavage | AID 624204;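 active means inhibition at least 30% at 10 µM, raw YFP signal under a set limit, fluorescence ratio 0.5 to 1.5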
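system = hSENP1 catalytic domain, recombinant | reagent = SFCypet-SUMO1-SFYpet substrate at 25 nM | doses = one dose per compound, 10 µM, 0.5% DMSO | incubation = enzyme reaction for 50 min at room temperature, dark | measured by = FRET, CFP and YFP emission | controls = no-enzyme low, enzyme-DMSO high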
MIN6 prolif-2: MIN6 beta-cell replication induction, confirmed; shares compounds with MIN6 prolif-1; MIN6 beta-cell proliferation, ATPlite luminescence, 48 h; cells kept in 0.2% serum; scaled between 0.2% and 10% serum; proliferation increase, % at 50 µM; 920 tested, under 10 active; AID 463095;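 active means proliferation increase above 40% at any of the four tested concentrations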
Each line names hits and unclear results; the compound was inactive in the other large screens (follow-up assays come after a bar, where shown); ! = not confirmed by another sample. Hits are enriched below; roughly 2.4% of the tested compounds scored in any of these assays.

CC1(C(=O)Nc2ccc3c(c2)OCCO3)CCN1C(=O)Cc1ccc(-c2ccccc2)cc1 (stereo unspecified)	none (no result: DAGLB inhibitor, MIN6 prolif-1)
C/C(=N\NC(=O)CSCc1cccc(Br)c1)c1ccc([N+](=O)[O-])cc1	none
CC(=O)Nc1cc(C(=O)N(C)Cc2ccccc2)ccc1S(=O)(=O)c1ccc(C)cc1	MIN6 prolif-1 13 | MIN6 prolif-2 inactive
COC(=O)C1=C(C)NC(C)=C(C(=O)OC)C1c1ccc(-c2cccc([N+](=O)[O-])c2)o1	none
CCc1cccc(CC)c1N(COC)C(=O)Cn1nnc2ccccc21	MIN6 prolif-1 9.7 | MIN6 prolif-2 inactive
CCc1ccc(N(CC(=O)Nc2ccc(OC)cc2OC)S(C)(=O)=O)cc1	none
COc1ccc(-c2nnc(SCC(=O)N(C)C3CCS(=O)(=O)C3)n2C(C)C)cc1 (stereo unspecified)	none
O=C(Nc1c2c(nn1-c1cccc(Cl)c1)CS(=O)(=O)C2)c1ccc2c(c1)OCO2	none
CCOc1ccc(NC(=O)CSc2nnc(C3CC3)n2C2CC2)cc1	none
COC(=O)C1=C(C)NC(C)=C([N+](=O)[O-])C1c1ccccc1C(F)(F)F (stereo unspecified)	MIN6 prolif-1 14! | MIN6 prolif-2 inactive
C(=N\Nc1nc2ccccc2[nH]1)/c1ccccn1	none (no result: MIN6 prolif-1)
CCOC(=O)C1(Cc2ccccc2C)CCCN(C(=O)CCn2nccc2C)C1 (stereo unspecified)	MIN6 prolif-1 11 (no result: Myeloid diff MLP) | MIN6 prolif-2 inactive
Clc1ccc(-c2nnc(CNC3CC3)o2)cc1	MIN6 prolif-1 9.5 | MIN6 prolif-2 inactive
O=C(c1cnsn1)N1CCC(CO)(Cc2cccc(F)c2)CC1	MIN6 prolif-1 8.2 | MIN6 prolif-2 inactive
C=CC[C@@H](CC(=O)N(CCO)Cc1ccccc1)C(=O)N[C@@H](COC(=O)[C@@H](CC=C)Cc1ccc(F)cc1)Cc1c[nH]c2ccccc12	none
COc1ccc(C(=O)NCCCNC(=O)c2cnccn2)cc1Br	MIN6 prolif-1 9.2 | MIN6 prolif-2 inactive
CCCCN(C)CC(O)Cn1cc(/C=C/C(=O)c2cccs2)c2ccccc21 (stereo unspecified)	none (no result: MIN6 prolif-1)
O=C(CSc1nc(C(F)(F)F)cc(=O)[nH]1)N1CCCC1	none
Cc1cccc(C)c1Nc1c(-c2ccccn2)nc2ccccn12	none
CC1CCN(C(=O)CCc2ccc(S(=O)(=O)NC(C)(C)C)cc2)CC1	MIN6 prolif-1 7.5 | MIN6 prolif-2 inactive
Cc1cccc(NC(=O)C2CCN(C(=O)[C@@H]3Cc4ccccc4CN3)CC2)c1	MIN6 prolif-1 5.2 | MIN6 prolif-2 inactive
CC1(C(=O)NCCN2CCOCC2)C=CCN1C(=O)c1ccccc1 (stereo unspecified)	none
CCNS(=O)(=O)c1ccc(NC(=O)c2cccnc2)cc1	MIN6 prolif-1 11 (no result: MT1-MMP act inh) | MIN6 prolif-2 inactive
CCn1cc(CN(C)S(=O)(=O)c2cccc([N+](=O)[O-])c2)cn1	MIN6 prolif-1 7.2 | MIN6 prolif-2 inactive
Cc1ccc(/C=N/NC(=O)c2ccc(NC(=O)c3ccc(Cl)cc3)cc2)o1	none
C=CCNC(=O)c1onc(CSc2ccccc2CC)c1C(=O)O	MIN6 prolif-1 12.0 | MIN6 prolif-2 inactive
COCCOC(=O)c1c(C)oc2ccc(NS(=O)(=O)c3ccccc3)cc12	MIN6 prolif-1 5.0 | MIN6 prolif-2 inactive
O=C(NCc1ccc(F)cc1)C(c1ccco1)N(C(=O)c1csnn1)c1ccccc1 (stereo unspecified)	MIN6 prolif-1 11 (no result: Myeloid diff MLP) | MIN6 prolif-2 inactive
O=C(NCc1ccco1)c1c(O)c2cccc3c2n(c1=O)CCC3	MIN6 prolif-1 8.8 | MIN6 prolif-2 inactive
O=C(/C=C/c1ccccc1Cl)NC(=S)Nc1ccccc1C(=O)NC1CCCCC1	none
CCN(CC)C(=O)Oc1cc(COC)nc(-c2ccccc2)n1	MIN6 prolif-1 5.3 (no result: DAGLB inhibitor) | MIN6 prolif-2 inactive
CCOC(=O)c1cc2c(=O)n3ccccc3nc2n(CC2CCCO2)c1=NC(C)=O (stereo unspecified)	none
COC(=O)c1ccsc1NC(=O)c1ccco1	MIN6 prolif-1 11.1 | MIN6 prolif-2 inactive
